In ChEMBL document CHEMBL4513216, “Probing the Open Global Health Chemical Diversity Library for Multistage-Active Starting Points for Next-Generation Antimalarials” (ACS Infect Dis, 2020):

Assay: Toxicity liver stage against HepG2, at 10uM
Type: cell-based
Parameters: test concentration 10 uM, cell line HepG2-A16-CD81EGFP
Conditions: human, HepG2-A16-CD81EGFP cells; read-out: INHIBITION
Outline: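 Uninfected HepG2-A16-CD81EGFP cells, 3 × 10^3 per well, 1536-well, plated on prespotted compound at 10 μM final, parasite-free screening media added to match infected plates; puromycin 10 μM positive, DMSO 0.5% negative; run in parallel with 48 h PbLuc assay at 37 °C, 5% CO2; viability by CellTiter-Glo luminescence, normalized to controls.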

SMILES | cytotoxicity at 10 µM [%]
COCCNC(=O)Cn1cc(OCc2ccc(F)cc2)c(=O)cc1C | -3.04
CNC(=O)CS(=O)(=O)C1CCN(S(=O)(=O)c2ccccc2Cl)CC1 | 11.7
CCCc1ccc(N2CCN(Cc3nc4ccccc4n3C)CC2)cc1 | 7.06
O=C(c1ccno1)N1CCC2(CC1)C(=O)N(CC1CC1)c1ccccc12 | 7.85
CS(=O)(=O)N1CC[C@H]2C[C@@H](C(=O)N3CCOCC3)O[C@@H]2C1 | 2.28
CCCN(C(=O)CCS(=O)(=O)Cc1ccccc1)c1cccc(C)c1 | -2.67
CCN1CCCC(O)(CNCc2ccccn2)C1 (stereo unspecified) | -5.69
COc1ccc(NC(=O)c2cnc(C3CCN(C(C)=O)C3)nc2C)cc1 (stereo unspecified) | -2.6
COc1nsc2nc(C3CCCN3c3ncccn3)ccc12 (stereo unspecified) | 10.5
Cc1cccc(C)c1Nc1noc2c1CN(C(=O)c1cn(C)cn1)CC2 | 12.9
Cn1cc(CN2CCCCC2c2ccc(-c3cnn(C)c3)nc2)cn1 (stereo unspecified) | 9.25
CN(C)C(=O)C1CN(c2ncccn2)CCN1C (stereo unspecified) | -0.419
Cc1nccc(N2CCN(C3CCOCC3)CC(C(=O)N(C)C)C2)n1 (stereo unspecified) | 2.12
c1cnc(C2CCCN(Cc3ccsc3)C2)cn1 (stereo unspecified) | -5.67
Cc1ncc(CN2CCC(c3nc(O)cc(-c4ccsc4)n3)CC2)cn1 | -11.8
O=C(CC1CCN(CCc2ccccc2)CC1)NC1CCOCC1 | 3.31
CCCC(=O)N1CCCC(c2cc3cccnc3c(O)n2)C1 (stereo unspecified) | 7.53
O=C(CCN1CCc2ccccc21)N1CC(C(=O)N2CCOCC2)C1 | -26.7
O=C(Cc1ccsc1)N1CCC(c2noc(-c3cccnc3)n2)CC1 | -18.2
O=C(c1ccc(O)nc1)N1Cc2ccccc2OC2(CCOCC2)C1 | -44.2
CNC(=O)C1CN(Cc2c[nH]cn2)CCN(C2CCOCC2)C1 (stereo unspecified) | -17
Cc1ncsc1CN1CCN(C2CCOCC2)CC(C(N)=O)C1 (stereo unspecified) | 14.4
COc1ccccc1CN1CCc2c(nc(-c3ccccn3)[nH]c2=O)C1 | -19.7

SMILES | cytotoxicity at 10 µM [%]
CC(=O)N1CCCC1c1ccc(-c2c(C)noc2C)cn1 (stereo unspecified) | 2.88
Cc1nnc(NC(=O)C2CSCN2C(=O)C2CCCC2)s1 (stereo unspecified) | -17.1
C[S+]([O-])CCNC(=O)N1CCSC(C)(C)C1 (stereo unspecified) | -0.0105
CC(=O)Nc1ccc(SCC(O)COCc2ccc3c(c2)OCO3)cc1 (stereo unspecified) | 3.56
Cc1ccc(N2CCCN(C(=O)C(C)OCC3CC3)CC2)nn1 (stereo unspecified) | 0.0479
CC(CN1CCOC1=O)NC(=O)c1cccc2cc[nH]c12 (stereo unspecified) | 6.2
CCSc1ccc(NC(=O)NC2CCc3[nH]ncc3C2)cn1 (stereo unspecified) | -3.27
O=C(CC1OCCc2ccccc21)NCCn1cccc1 (stereo unspecified) | 1.71
COCc1nnc(-c2cccc(C(=O)N(C)CC(C)(C)C)c2)o1 | -11.1
Cc1ocnc1CNC(=O)Nc1ccc(N2CCOC(C)C2)cc1 (stereo unspecified) | -2.8
O=C(NCc1nncn1C1CC1)c1cccnc1Oc1ccccc1 | 1.57
O=C(NCc1nncn1C1CC1)c1ccccc1OCC1CC1 | 3.36
COc1c(C2CCCN2CCOc2ccccc2C#N)c(C)nn1C (stereo unspecified) | 2.59
COc1cc(C2(C(=O)NC3CCN(CC4CC4)CC3)CC2)ccc1C | -11.2
CCS(=O)(=O)c1ccc(N2CCC(NC(=O)NC(C)CO)CC2)cc1 (stereo unspecified) | 13.9
Cc1cccc(-c2noc(CNC(C)Cn3cc(C)cn3)n2)c1 (stereo unspecified) | -2.87
CS(=O)(=O)Cc1ccc(C(=O)N2CCCC(n3cncn3)C2)o1 (stereo unspecified) | -9
Cc1cn(-c2ccccc2)nc1NS(=O)(=O)c1cc(C(=O)O)ccc1Cl | 13.1
CC1CN(C)c2ccccc2CN1C(=O)c1ccoc1 (stereo unspecified) | -2.84
COCCCN(Cc1ccncc1)C(=O)CSc1ccc(F)cc1 | 0.807
O=S(=O)(Cc1c(F)cccc1Cl)Cc1nnnn1C1CC1 | -5.19
CCC(=O)N1CCC(NC2CCSCC2)C1 (stereo unspecified) | 2.85
Cc1occc1CNC(=O)Nc1ccc2nc(N3CCOCC3)oc2c1 | 9.5

SMILES | cytotoxicity at 10 µM [%]
CNC(=O)C(C)(C)CNC(=O)Nc1cc(C)ccn1 | 11.7
O=C(O)c1c(Cl)ncn1-c1cccc2ccccc12 | 1.76
CC1(C)CN=C(N2CCN(CC3CCCO3)CC2)S1 (stereo unspecified) | -8.41
CC(C)OCCN1CCN(c2ccc(CN(C)C)cn2)CC1 | -5.89
CC(=O)NCCCC(=O)NC1(c2ccc(Cl)c(Cl)c2)CC1 | -7.79
Cc1nonc1NC(=O)c1ccc(F)c(COCC2CC2)c1 | 18.6
CC(=O)N1CCCc2cc(NC(=O)NCCc3cnn(C)c3)ccc21 | -5.42
Cc1cc(=O)c(C(=O)N(C)Cc2ccc(Cl)c(F)c2)c[nH]1 | 9.39
CCc1nc(C2CCCN2C(=O)CCCOc2cccc(F)c2)no1 (stereo unspecified) | 11.1
Cc1noc([C@H]2C[C@@H]3CCN(C(=O)c4cccn4C)C[C@H]3O2)n1 | -103
CC(=O)N1CCOC2(CCN(C(=O)c3cnoc3C)CC2)C1 | -0.0788
CN(Cc1nc(-c2ccccc2)no1)Cc1cnc(N2CCOCC2)s1 | -1.48
Cc1ccccc1N1CCN(C(=O)c2cnc(N(C)C)nc2C)C(C)C1 (stereo unspecified) | 15.3
N[C@H]1CN(C(=O)c2ccc(Cl)cc2F)C[C@@H]1C1CC1 | -44.3
Cc1ccsc1CN1CCC(c2nnc(Cn3cccn3)n2C)CC1 | -2.97
CN(C)[C@H]1CCN(c2ccnc(C(=O)NCc3ccco3)c2)C1 | 4.12
CC(C)(O)CCc1cccc(C(=O)NCC2COCCO2)c1 (stereo unspecified) | -6.38
Cc1cc(C)n(Cc2cc(C(=O)N[C@H]3CCCCNC3=O)n[nH]2)n1 | 5.97
CCCS(=O)(=O)N1CCC2(CCC(=O)N(CCc3ccccc3)C2)CC1 | 6.84
CC(C(=O)N(C)Cc1noc(C2CCC2)n1)N1CCc2ccccc2C1 (stereo unspecified) | -79.1
CCC(CO)N(Cc1cccc(-n2cccn2)c1)Cc1ccccn1 (stereo unspecified) | 6.95
COc1cccc(OC)c1OCCN1C(=O)CCNC1=O | -7.89
CNC(=O)[C@@H]1C[C@@H](NC(=O)c2cn(C)nc2C)CN1Cc1sccc1C | -5.58

SMILES | cytotoxicity at 10 µM [%]
CC(C)c1nc(-c2ccc(=O)[nH]n2)n(-c2ccc3c(c2)OCO3)n1 | 6.46
COc1cccc(-c2cc(NCCN(C)C)nc3[nH]ccc23)n1 | -3.97
Cc1cc(C)n(CCCN(C)C(=O)CN2CC3(CCNCC3)OC2=O)n1 | 5.25
O=S(=O)(Cc1ccccc1CN1CCOCC(O)C1)c1ccccc1 (stereo unspecified) | -22.8
Cc1nc(O)cc(CCNc2nc(N(C)C)nc(C)c2C)n1 | -3.03
COc1ccc(F)c(CN2CCCC(c3cc(O)nc(C)n3)C2)c1 (stereo unspecified) | 7.3
CCc1nc(CNc2ccc(-c3nc(C4CC4)no3)cn2)no1 | -6.14
CC(C)c1noc(C2CCCN2C(=O)CN2CCc3ccccc32)n1 (stereo unspecified) | -8.76
COc1ccc(C(=O)C2CCCN(c3cnccn3)C2)c(C)c1 (stereo unspecified) | -2.69
CCc1ccc2nc(C)cc(C(=O)N3C[C@H]4CCC[C@@]4(CO)C3)c2c1 | -2.37
CCc1cc(N(C)Cc2ncc[nH]2)nc(N2CCOCC2)n1 | -1.61
COCCN(Cc1ccncc1)C(=O)C1COc2c(cccc2OC)C1 (stereo unspecified) | -14.6
Cc1ccc(CNC(=O)N(C)Cc2cnn(C)c2)s1 | -11.2
N#Cc1ccc(CN2CCCC2Cn2cccn2)c(F)c1 (stereo unspecified) | -9.2
CC(C)N(Cc1ccccn1)Cc1nc2c(cnn2C)c(=O)[nH]1 | -6.42
Cc1nc(C)c(CC(=O)Nc2nnc(C(C)C)s2)c(=O)[nH]1 | -7.16
Cc1ccc(O)c(CNCC2CCCN2c2cccnn2)n1 (stereo unspecified) | -7.92
O=C(CCN1C(=O)CCC1=O)NCC1(c2c(F)cccc2F)CCCC1 | -9.47
Cc1cccnc1NC(=O)c1ccc(-n2ncc(C#N)c2N)cc1 | -9.35
Cc1cc(CNC(=O)CN2CCCC(Cn3cncn3)C2)ccc1F (stereo unspecified) | -9.92
Cc1noc(C)c1C(=O)NCc1ccc(N2CCCCCC2)nc1 | 2.76
CCc1[nH]ncc1C(=O)N1CCOC(c2nc(C)n[nH]2)C1 (stereo unspecified) | -8.69
O=C(CCc1ccccc1Br)NS(=O)(=O)c1ccc2c(c1)OCCO2 | -10.7

SMILES | cytotoxicity at 10 µM [%]
Cc1cc(C)n(C2CN(CCC(=O)NC3CCCCC3)C2)n1 | 1.04
CN1CCN(C2CCN(CCOc3ccc(F)cc3)CC2)C1=O | -7.8
CC(C)OCCN1CCC(N2CCN(C)C2=O)CC1 | -11.4
COCCN1CCC(NCc2cccc(F)c2)C1 (stereo unspecified) | -8.85
Cc1nc(CN2CCCC(N(C)CCc3ccncc3)C2)no1 (stereo unspecified) | -6.93
COc1c(CNCc2cnn(C)c2)c(C(C)C)nn1C | -7.39
Cc1noc(C)c1C(=O)N1CCCC1c1c(C)nn(C)c1Cl (stereo unspecified) | -12.6
Cc1ncc2c(n1)CN(Cc1noc(C3CC3)n1)CC2 | -13.4
COc1cccc(COCC(=O)N2CCCC(c3cc(C)[nH]n3)C2)c1 (stereo unspecified) | -6.81
CNCC1CCC(c2cc(CN(C)C(=O)c3cnccn3)n(C)n2)CC1 (stereo unspecified) | -5.1
COc1ccc(CN(Cc2c[nH]cn2)CC2CCCO2)c(OC)c1 (stereo unspecified) | -26
c1ccc(CN2Cc3[nH]nc(COc4cccnc4)c3C2)nc1 | -109
O=C(c1cccnc1)N1CCc2ncnc(C3CCOC3)c2CC1 (stereo unspecified) | 4.22
CC(C)c1nc(C2CCCNC2)no1 (stereo unspecified) | 0.684
Cc1noc(C)c1CN1CCc2ncnc(-c3cccnc3)c2CC1 | -97.9
Cn1ccnc1C(=O)N1CCC2(CCN2Cc2ccc(F)cc2)C1 (stereo unspecified) | -97
CN(Cc1ccco1)C[C@H]1OC[C@@H]2CCN(Cc3cccs3)C[C@@H]21 | 8.11
O=C(NC1CC1)[C@H]1C[C@H]2OCC[C@H]2N(CC2CCOCC2)C1 | 2.98
NC1CCC(n2cc(C(=O)NC3CCc4ccccc4C3)nn2)CC1 (stereo unspecified) | -4.42
